Converted amounts (≈) assume the structure as drawn.
Tests used:
Type in all cases: functional
Nakaseomyces glabratus = assay: Tested in vitro for the minimum inhibitory concentration (MIC) against Candida glabrata ATCC 90030
How it was run: (§1)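 Broth MIC determined in RPMI1640 at pH 7.0, incubated at 35 °C; MIC taken as the lowest concentration giving 80% inhibition of fungal growth.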

Candida albicans [1] = assay: Tested in vitro for the minimum inhibitory concentration (MIC) against Candida albicans SANK51486; how it was run: as §1
Candida albicans [2] = assay: Tested in vitro for the minimum inhibitory concentration (MIC) against Candida albicans TIMM3164; how it was run: as §1
Candida albicans [3] = assay: Tested in vitro for the minimum inhibitory concentration (MIC) against Candida albicans ATCC 24433; how it was run: as §1
Candida tropicalis = assay: Tested in vitro for the minimum inhibitory concentration (MIC) against Candida tropicalis ATCC750; how it was run: as §1
Candida albicans [4] = assay: Tested in vitro for the minimum inhibitory concentration (MIC) against Candida albicans ATCC 64550; how it was run: as §1

SMILES | MIC (Nakaseomyces glabratus) | MIC (Candida albicans [1]) | MIC (Candida albicans [2]) | MIC (Candida albicans [3]) | MIC (Candida tropicalis) | MIC (Candida albicans [4])
CC(C)C1=CC2CC3(C=O)[C@@H]4CC[C@@H](C)[C@H]4CC2(CN(C)C2CCCCC2)C13C(=O)O (stereo not given in full) | 8 mg/L (≈ 18.7 µM) | 8 mg/L (≈ 18.7 µM) | 16 mg/L (≈ 37.4 µM) | 8 mg/L (≈ 18.7 µM) | > 16 mg/L | 16 mg/L (≈ 37.4 µM)
CC(C)C1=CC2CC3(C=O)[C@@H]4CC[C@@H](C)[C@H]4CC2(C(=O)NC2CCCCC2)C13C(=O)O (stereo not given in full) | 0.5 mg/L (≈ 1.17 µM) | > 4 mg/L | > 4 mg/L | > 4 mg/L | > 4 mg/L | > 4 mg/L
CC(C)C1=CC2CC3(C=O)[C@@H]4CC[C@@H](C)[C@H]4CC2(CSC2CCCCC2)C13C(=O)O (stereo not given in full) | 0.031 mg/L (≈ 0.072 µM) | ≤ 0.016 mg/L | 0.063 mg/L (≈ 0.146 µM) | 0.031 mg/L (≈ 0.072 µM) | 2 mg/L (≈ 4.64 µM) | 0.125 mg/L (≈ 0.29 µM)
C/C=C/C=C\C(=O)O[C@H]1[C@H](O)[C@H](OCC23C[C@@H]4[C@H](C)CC[C@H]4C4(C=O)CC2C=C(C(C)C)C34C(=O)O)O[C@H](C)[C@H]1OC (stereo not given in full) | > 4 mg/L | 0.25 mg/L (≈ 0.426 µM) | 0.5 mg/L (≈ 0.852 µM) | 0.5 mg/L (≈ 0.852 µM) | 0.5 mg/L (≈ 0.852 µM) | 0.5 mg/L (≈ 0.852 µM)
CC(C)C1=CC2CC3(C=O)[C@@H]4CC[C@@H](C)[C@H]4CC2(CON=C2CCCCC2)C13C(=O)O (stereo not given in full) | 0.063 mg/L (≈ 0.147 µM) | 0.031 mg/L (≈ 0.0725 µM) | 0.063 mg/L (≈ 0.147 µM) | 0.031 mg/L (≈ 0.0725 µM) | 1 mg/L (≈ 2.34 µM) | 0.063 mg/L (≈ 0.147 µM)
CC(C)C1=CC2CC3(C=O)[C@@H]4CC[C@@H](C)[C@H]4CC2(COC2CCCCC2)C13C(=O)O (stereo not given in full) | ≤ 0.063 mg/L | ≤ 0.063 mg/L | 0.25 mg/L (≈ 0.603 µM) | 0.125 mg/L (≈ 0.302 µM) | 2 mg/L (≈ 4.82 µM) | 0.25 mg/L (≈ 0.603 µM)
CC(C)C1=CC2CC3(C=O)[C@@H]4CC[C@@H](C)[C@H]4CC2(/C=N/OC2CCCCC2)C13C(=O)O (stereo not given in full) | 0.125 mg/L (≈ 0.292 µM) | 0.031 mg/L (≈ 0.0725 µM) | 0.063 mg/L (≈ 0.147 µM) | 0.031 mg/L (≈ 0.0725 µM) | 1 mg/L (≈ 2.34 µM) | 0.063 mg/L (≈ 0.147 µM)
CC(C)C1=CC2CC3(C=O)[C@@H]4CC[C@@H](C)[C@H]4CC2(C(=O)OC2CCCCC2)C13C(=O)O (stereo not given in full) | 0.5 mg/L (≈ 1.17 µM) | ≤ 0.125 mg/L | 0.25 mg/L (≈ 0.583 µM) | ≤ 0.125 mg/L | 4 mg/L (≈ 9.33 µM) | 0.5 mg/L (≈ 1.17 µM)
OC(Cn1cncn1)(Cn1cncn1)c1ccc(F)cc1F [FLUCONAZOLE] | > 4 mg/L | 0.25 mg/L (≈ 0.816 µM) | > 4 mg/L | 0.5 mg/L (≈ 1.63 µM) | 0.5 mg/L (≈ 1.63 µM) | > 4 mg/L
CCC(C)n1ncn(-c2ccc(N3CCN(c4ccc(OC[C@H]5CO[C@](Cn6cncn6)(c6ccc(Cl)cc6Cl)O5)cc4)CC3)cc2)c1=O (stereo not given in full) [ITRACONAZOLE] | 1 mg/L (≈ 1.42 µM) | 0.031 mg/L (≈ 0.0439 µM) | 0.25 mg/L (≈ 0.354 µM) | 0.125 mg/L (≈ 0.177 µM) | 0.5 mg/L (≈ 0.709 µM) | 1 mg/L (≈ 1.42 µM)

— ChEMBL document CHEMBL1135230, “Synthesis of Sordaricin analogues as potent antifungal agents against Candida albicans” (2002)
